Kd data for one molecule are collected here from PMC4982705 (Biochemical pharmacology, 2016).

Assay in all cases: intrinsic fluorescence titration
Holding throughout (format): binding

Assay [1] concerns the target SULT1B1 (hSULT1B1, wildtype) (Homo sapiens, UniProt O43704, E275K). The essentials:
(§1)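 Ligand: PAP (cofactor product). Protein: N-terminal 6xHis human SULT1B1, expressed in E. coli BL21-DE3-RIL (IPTG, 20°C) and purified on Ni-NTA. 0.20 µM enzyme in 10 mM sodium phosphate pH 7.8, 10% glycerol, 150 mM NaCl. PAP titrated in; each step mixed 15 s, then intrinsic fluorescence (ex 282, em 338) read for 15 s. Kd from one-site hyperbolic fit; triplicate runs.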

In assay [2] the target is SULT1B1 (hSULT1B1, wildtype) (Homo sapiens, UniProt O43704, K266E).
SULT1B1 (hSULT1B1, wildtype) (Homo sapiens, UniProt O43704, K266E), sequence (O43704 whole entry K266E): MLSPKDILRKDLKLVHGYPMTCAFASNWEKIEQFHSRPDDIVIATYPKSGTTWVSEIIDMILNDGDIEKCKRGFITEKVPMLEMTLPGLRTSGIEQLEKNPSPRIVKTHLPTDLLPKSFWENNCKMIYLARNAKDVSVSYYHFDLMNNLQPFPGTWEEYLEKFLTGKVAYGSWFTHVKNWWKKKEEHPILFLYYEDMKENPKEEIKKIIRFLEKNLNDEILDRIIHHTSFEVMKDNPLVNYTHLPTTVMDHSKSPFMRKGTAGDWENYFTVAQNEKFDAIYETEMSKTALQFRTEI
The target in assay [3] is SULT1B1 (hSULT1B1, wildtype) (Homo sapiens, UniProt O43704, E275K/H109Y). The essentials:
as §1

Assay [4] addresses SULT1B1-K266E/E275K heterodimer (Homo sapiens, UniProt O43704, E275K/K266E). The essentials:
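His-tagged K266E and E275K SULT1B1 subunits were purified separately from E. coli, then co-incubated at normalized concentrations for 1 h on ice to form the heterodimer. 0.20 µM enzyme in 10 mM sodium phosphate pH 7.8, 10% glycerol, 150 mM NaCl. PAP added stepwise; intrinsic fluorescence (ex 282/em 338) averaged over 15 s after 15 s mixing. Kd from one-site hyperbolic fit; triplicate.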

Assay [5] concerns the target SULT1B1 (hSULT1B1, wildtype) (Homo sapiens, UniProt O43704). The essentials:
as §1

SULT1B1 (hSULT1B1, wildtype) (Homo sapiens, UniProt O43704, E275K/H109Y), sequence (O43704 whole entry H109Y/E275K): as the sequence (O43704 whole entry K266E) above, with H109Y, E266K, E275K counted along it
SULT1B1-K266E/E275K heterodimer, sequence (O43704 whole entry K266E): as the sequence (O43704 whole entry K266E) above
SULT1B1-K266E/E275K heterodimer, sequence (O43704 whole entry E275K): as the sequence (O43704 whole entry K266E) above, with E266K, E275K counted along it
SULT1B1 (hSULT1B1, wildtype) (Homo sapiens, UniProt O43704), sequence (O43704 whole entry): as the sequence (O43704 whole entry K266E) above, with E266K counted along it
SULT1B1 (hSULT1B1, wildtype) (Homo sapiens, UniProt O43704, E275K), sequence (O43704 whole entry E275K): as the sequence (O43704 whole entry K266E) above, with E266K, E275K counted along it

Consider `Nc1ncnc2c1ncn2[C@@H]1O[C@H](COP(=O)(O)O)[C@@H](OP(=O)(O)O)[C@H]1O` [PAP, 3′,5′-diphosphoadenosine], for which the Kd in assay [1] is 80 ± 9 nM; in assay [2], 1470 nM; in assay [3] it was 668 ± 31 nM; in assay [4], 180 ± 6 nM; in assay [5], 106 ± 9 nM.
